The subject of data set [1] is HEK293. Description: Effect on Nfr2 mRNA expression in HEK293 cells harboring Keap1 at 200 to 1000 nM after 48 hrs by quantitative RT-PCR analysis. The class given is functional, cell-based. As to conditions: Homo sapiens. In a few lines:
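HEK293 cells treated in triplicate at 200 or 1000 nM for 48 h; Nrf2 mRNA relative to GAPDH by quantitative RT-PCR using the 2−ΔΔCt method; mean ± SD from three experiments.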

The target in data set [2] is Kelch-like ECH-associated protein 1 (Homo sapiens) (UniProt Q14145). Description: Inhibition of Keap1/Nrf2 (unknown origin) interaction transfected in HEK293 cells assessed as upregulation of HO-1 mRNA expression at 200 to 1000 nM after 48 hrs by quantitative RT-PCR analysis. Format: cell-based. The essentials:
(§1)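 HEK293 cells (ATCC; high-glucose DMEM, 10% FBS) were treated in triplicate for 48 h. For the reporter read-out, cells were transfected with an ARE-dependent luciferase plasmid and luciferase activity was measured. For mRNA, total RNA was extracted with TRIzol and reverse transcribed, and target transcripts were quantified by qRT-PCR relative to GAPDH using the 2−ΔΔCt method. Three independent experiments, mean ± SD.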

The target is the same in data set [3]. Description: Inhibition of Keap1/Nrf2 (unknown origin) interaction transfected in HEK293 cells assessed as upregulation of NQO1 mRNA expression at 200 to 1000 nM after 48 hrs by quantitative RT-PCR analysis. Format: cell-based. The essentials:
as §1

Data set [4] has the same target. Description: Inhibition of Keap1/Nrf2 (unknown origin) interaction transfected in HEK293 cells assessed as activation of Nrf2 at 200 to 1000 nM after 48 hrs by ARE-driven luciferase reporter gene assay. The class given is cell-based. In a few lines: as §1
(In general: Reporter assays use an easily measured gene product as a stand-in for the process of interest.)

Data set [5] concerns the target T1, Inhibitor of nuclear factor kappa-B kinase subunit beta (Homo sapiens) (UniProt O14920).
T1 sequence (whole entry): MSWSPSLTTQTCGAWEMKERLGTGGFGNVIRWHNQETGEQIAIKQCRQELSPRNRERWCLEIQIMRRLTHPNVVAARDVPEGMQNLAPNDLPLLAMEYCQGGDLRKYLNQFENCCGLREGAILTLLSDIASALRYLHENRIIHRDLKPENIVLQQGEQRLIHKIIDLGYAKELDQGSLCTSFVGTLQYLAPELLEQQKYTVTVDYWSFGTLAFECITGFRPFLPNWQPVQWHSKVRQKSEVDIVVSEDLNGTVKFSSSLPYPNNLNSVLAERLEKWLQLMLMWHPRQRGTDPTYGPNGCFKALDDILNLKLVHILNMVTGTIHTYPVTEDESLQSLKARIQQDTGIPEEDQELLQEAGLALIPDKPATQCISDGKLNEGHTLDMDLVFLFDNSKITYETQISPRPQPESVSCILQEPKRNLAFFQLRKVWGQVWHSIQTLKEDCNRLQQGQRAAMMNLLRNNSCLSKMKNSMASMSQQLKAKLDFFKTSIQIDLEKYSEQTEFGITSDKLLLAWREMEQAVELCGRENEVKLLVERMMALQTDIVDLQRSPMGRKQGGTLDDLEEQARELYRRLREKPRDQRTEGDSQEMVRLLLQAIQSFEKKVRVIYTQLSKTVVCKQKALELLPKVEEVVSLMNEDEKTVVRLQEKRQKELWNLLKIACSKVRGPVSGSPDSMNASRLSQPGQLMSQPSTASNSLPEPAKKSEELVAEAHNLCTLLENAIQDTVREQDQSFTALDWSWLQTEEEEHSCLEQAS
Description: Inhibition of IKKbeta (unknown origin) transfected in HEK293 cells assessed as reduction in TNFalpha-induced upregulation of COX2 mRNA expression at 200 to 1000 nM administered 6 hrs after TNFalpha stimulation measured for 24 hrs by quantitative RT-PCR analysis. Format: cell-based. In a few lines:
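HEK293 cells pretreated with TNF-α (10 ng/mL) for 6 h, then given compound at 200 or 1000 nM for 24 h, in triplicate; iNOS, COX2 and MCP-1 mRNA relative to GAPDH by quantitative RT-PCR, 2−ΔΔCt method; mean ± SD from three experiments.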

The nature of data set [6]: AUC (0 to t) in Sprague-Dawley rat at 10 mg/kg, iv measured up to 24 hrs by LC-MS/MS analysis. Format: ADME, organism-based. Particulars: in vivo. Further details: dose 10 mg/kg, time < 24 hr, route intravenous. The essentials:
(§2)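 Rats dosed intravenously at 10 mg/kg; blood drawn from suborbital vein at 0, 2, 5, 15, 30, 60 min and 1.5, 2, 4, 6, 8, 12, 24 h; plasma levels by LC-MS/MS; parameters from concentration–time profiles, mean ± SD, n = 3.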

The nature of data set [7]: Half life in Sprague-Dawley rat at 10 mg/kg, iv measured up to 24 hrs by LC-MS/MS analysis. Format: ADME, organism-based. As to conditions: in vivo. The essentials:
as §2

Data set [8] is described as follows: Clearance in Sprague-Dawley rat at 10 mg/kg, iv measured up to 24 hrs by LC-MS/MS analysis. The class given is ADME, organism-based. Particulars: in vivo. The essentials: as §2
The nature of data set [9]: Volume of distribution at steady state in Sprague-Dawley rat at 10 mg/kg, iv measured up to 24 hrs by LC-MS/MS analysis. Format: ADME, organism-based. As to conditions: in vivo, read-out: Vdss. The essentials:
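Rats received a single 10 mg/kg i.v. dose. Blood was drawn from the suborbital vein at 0, 2, 5, 15, 30 and 60 min and at 1.5, 2, 4, 6, 8, 12 and 24 h, and plasma was analyzed by LC-MS/MS. n = 3, mean ± SD.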

Data set [10] deals with H9c2. Description: Cytotoxicity against rat H9c2 cells assessed as reduction in cell viability after 24 hrs by MTT assay. Format: cell-based. As to conditions: H9c2, 24 h. In a few lines: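 HEK293 or H9C2 cells grown in high-glucose DMEM with 10% FBS, exposed to compound for 24 h; viability by MTT, IC50 calculated.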
A short description of data set [11]: Acute toxicity in ip dosed ICR mouse assessed as lethality administered daily for 7 days. Format: organism-based. Particulars: in vivo. In a few lines:
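Intraperitoneal dosing of ICR mice once daily for 7 days, with top doses up to 600 or 1000 mg/kg depending on the compound. Lethality was recorded and expressed as an LD50 (mg/kg).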

In data set [12] the target is T1, Inhibitor of nuclear factor kappa-B kinase subunit beta (Homo sapiens). Description: Inhibition of IKKbeta (unknown origin) transfected in HEK293 cells assessed as reduction in TNFalpha-induced upregulation of COX2 protein expression at 200 to 1000 nM administered 6 hrs after TNFalpha stimulation measured for 24 hrs by Western blot method. Format: cell-based. The essentials: (§3)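 HEK293 cells pretreated with TNF-α (10 ng/mL) for 6 h, then given compound at 200 or 1000 nM for 24 h, in triplicate; nuclear and cytosolic p65, iNOS and COX2 protein by western blot; mean ± SD from three experiments.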

Data set [13] shares this target. Description: Inhibition of IKKbeta (unknown origin) transfected in HEK293 cells assessed as mitigation of TNFalpha-induced increase in ratio of nuclear to cytosolic p65 at 200 to 1000 nM administered 6 hrs after TNFalpha stimulation measured for 24 hrs by Western blot method. Format: cell-based. In a few lines: as §3
(In western blotting, separated proteins are transferred to a membrane and probed.)

Data set [14] shares this target. Description: Inhibition of IKKbeta (unknown origin) transfected in HEK293 cells assessed as reduction in TNFalpha-induced upregulation of MCP1 mRNA expression at 200 to 1000 nM administered 6 hrs after TNFalpha stimulation measured for 24 hrs by quantitative RT-PCR method.

Two molecules from ChEMBL document CHEMBL4017544 (J Med Chem, 2017) can be followed below.

The source made the active and inactive calls. The calls are words filed in the database; no cut-off is given here.

What is called AUC(0-t) is exposure summed from dosing to a finite time, without extrapolation to infinity. The term half-life denotes the time in which the quantity being followed falls by half. Usually clearance stands for the rate of elimination divided by the concentration. For orientation: IC50 means the midpoint of a concentration-inhibition curve. As usually defined, the LD50 is the dose at which mortality reaches 50%.

Sequence of Kelch-like ECH-associated protein 1 (Homo sapiens) (Q14145 whole entry): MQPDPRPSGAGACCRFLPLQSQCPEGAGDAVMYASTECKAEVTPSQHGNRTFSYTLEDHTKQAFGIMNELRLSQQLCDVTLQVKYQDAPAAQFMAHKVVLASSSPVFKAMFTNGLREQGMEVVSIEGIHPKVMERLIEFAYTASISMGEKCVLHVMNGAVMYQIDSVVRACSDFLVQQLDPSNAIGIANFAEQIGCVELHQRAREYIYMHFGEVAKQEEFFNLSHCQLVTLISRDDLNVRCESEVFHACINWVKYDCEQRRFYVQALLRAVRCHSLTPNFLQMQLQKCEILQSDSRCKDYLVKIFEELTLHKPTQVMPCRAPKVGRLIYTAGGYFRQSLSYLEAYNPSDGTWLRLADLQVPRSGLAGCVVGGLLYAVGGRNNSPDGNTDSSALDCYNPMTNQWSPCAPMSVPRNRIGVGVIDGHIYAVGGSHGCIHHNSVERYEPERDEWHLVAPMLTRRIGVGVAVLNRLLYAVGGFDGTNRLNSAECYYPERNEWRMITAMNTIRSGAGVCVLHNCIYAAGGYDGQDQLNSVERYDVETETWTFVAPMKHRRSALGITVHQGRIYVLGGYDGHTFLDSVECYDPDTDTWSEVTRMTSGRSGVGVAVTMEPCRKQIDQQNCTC

As for `COC(=O)[C@@H](N)CCC(=O)Nc1ccc(COC2=C(C#N)[C@H](O)[C@]3(C)C4=CC(=O)[C@@H]5[C@@H]6CC(C)(C)CC[C@]6(C(=O)OC)CC[C@@]5(C)[C@]4(C)CC[C@H]3C2(C)C)cc1`, the result in [1] was inactive. Further, the inhibition result in data set [2], in data set [3], in data set [4], in data set [5], in [12] and in [13] was “Active” each time. The inhibition entry in [14] is “Active”. Besides, the AUC(0-t) at 24 h in data set [6] was 509 ng·h/mL. Moreover, in data set [7], the half-life was 1.31 h. The clearance in [8] was 340 mL/min/kg. Also, the Vd in [9] came to 35.1 L/kg. Besides, the IC50 in [10] was determined as 112 µM. Further, the LD50 at 168 h in data set [11] was found to be 886 mg/kg.

Regarding `COC(=O)[C@]12CCC(C)(C)C[C@H]1[C@H]1C(=O)C=C3[C@@]4(C)C=C(C#N)C(=O)C(C)(C)[C@@H]4CC[C@@]3(C)[C@]1(C)CC2` [BARDOXOLONE METHYL], the outcome in data set [1] was inactive. Besides, the inhibition result in data set [2], in data set [3], in [4], in data set [5], in [12] and in data set [13] was “Active” each time. The inhibition result in data set [14] is “Active”. This molecule registered an AUC(0-t) at 24 h in data set [6] of 2060 ng·h/mL. In data set [7], this molecule gave a half-life of 4.41 h. In addition, the clearance in data set [8] is 78 mL/min/kg. Moreover, the Vd in data set [9] turned out to be 29.1 L/kg. Also, the IC50 in data set [10] was determined as 5.2 µM. In addition, in data set [11], the LD50 at 168 h amounted to 425 mg/kg.
